# From article PMC6404985 (Cell chemical biology, 2018)
# “Also recorded” adds a separate entry of the source.
# Legend:
# [1] = test system: BAF-mediated transcriptional repression (Bmi1-luciferase reporter cell line); assay: Bmi1-luciferase reporter assay in mouse ESCs; format: cell-based; settings: for activity in the Bmi1 luciferase reporter assays (in words): follow up library
# How it was run: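 Mouse ESC Bmi1-luciferase reporter line: 10,000 cells per 384-well in ESC medium, 24 h at 37 °C/5% CO2, then compound added by 100 nL pin transfer alongside a positive control. Each concentration in triplicate; DMSO tolerated to 0.5%. After 24 h treatment, equilibrated 10 min at room temperature, SteadyGlo added for 10 min, luminescence read. EC50 derived.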
# [2] = test system: latent HIV-1; assay: Ex vivo primary CD4+ T cell model of HIV-1 latency; format: cell-based; settings: 24 h treatment
# How it was run: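 Healthy-donor CD4+ T cells (buffy coat, Ficoll, RosetteSep negative selection) were spin-infected 24 h after isolation with HXB2 Env-pseudotyped pNL4.3.Luc.R-E- (1200 g, 2 h). After 18 h, cells were washed and cultured with 5 µM saquinavir. Three days later, treated 24 h with 30 µM raltegravir present. Luciferase read-out normalized to total protein, expressed as fold over untreated; Bliss score for combinations.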
# [3] = test system: ARID1A; assay: Biotin pulldown from ESC lysates, ARID1A; format: binding, mouse; settings: 200 µM soluble compound, pulldown with CAM 2–56
# How it was run: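 Beads incubated 2 h with cell lysates pre-incubated with DMSO or 200 µM soluble competitor. Beads washed once, boiled in SDS loading buffer, and bound proteins detected by immunoblot.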
# [4] = test system: latent HIV-1; assay: Second ex vivo model of HIV-1 latency; format: cell-based; settings: 24 h
# How it was run: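 Healthy-donor CD4+ T cells were polarized for 3 days with 10 ng/ml TGF-β, 1 µg/ml α-IL-4 and αCD3/CD28 beads (1:1). Beads removed, then 4 days in 30 IU/ml rIL-2. Spin-infected 90 min at 1200 g, then kept in rIL-2 plus 5 µM saquinavir. Seven days post-infection, treated 24 h with increasing concentrations plus 30 µM raltegravir. Luciferase RLU normalized to total protein.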
# [5] = test system: human primary CD4+ T cells; assay: T cell activation markers CD25 and CD69; format: cell-based; settings: 24 and 72 hours, two healthy donors
# [6] = test system: latent HIV-1; assay: Latency reversal in CD4+ T cells from aviremic HIV-1 infected patients; format: cell-based
# [7] = test system: BAF target genes p21 and c-MYC; assay: Biomarker mRNA expression of BAF target genes in CD4+ T cells; format: cell-based, human
# How it was run: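 Human CD4+ T cells, healthy donors: three donors isolated by Ficoll and RosetteSep negative selection, treated in duplicate with 3 µM test compound or DMSO for 16 h. HIV+ patient cells: frozen PBMCs rested overnight, CD4+ enriched twice, rested 6 h, 3 million cells treated with 10 µM compound or DMSO. TRIreagent RNA, random-primed cDNA; p21 and c-MYC mRNA vs control; Student's t test.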
# [8] = test system: nucleosome occupancy at the HIV-1 5'-LTR; assay: FAIRE assay in J-Lat 11.1; format: cell-based; settings: J-Lat 11.1, overnight treatment
# [9] = test system: wild type ESCs; assay: Viability of wild type ESCs; format: cell-based, mouse; settings: up to 30 µM, 72 h
# How it was run: (§1)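 2000 cells/well in 384-well plates, pre-incubated 24 h at 37 °C, 5% CO2. Compound added by pin transfer; mitoxantrone (10 µM final) as cytotoxic positive control. Incubated 72 h, equilibrated 15 min to room temperature. CellTiter-Glo diluted 1:1 with PBS (pH 7.4) added, luminescence read. Run at eight doses as a viability counter-screen.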
# [10] = test system: HepG2 cells; assay: Viability assay HepG2; format: cell-based, human; settings: 72 h
# How it was run: as §1
# [11] = test system: HEK293T cells; assay: Viability assay HEK293T; format: cell-based, human; settings: 72 h
# How it was run: as §1
# [12] = test system: A549 cells; assay: Viability assay A549; format: cell-based, human; settings: 72 h
# How it was run: as §1
# [13] = test system: latent HIV-1 provirus in J-Lat cells; assay: J-Lat T-cell line models of HIV-1 latency; format: cell-based; settings: 48 h; higher concentrations than in primary cells
# [14] = test system: BAF target genes (Bmi1, Ring1, Fgf4); settings: 30 µM, 18 h
# [15] = test system: latent HIV-1; assay: HIV latency reversal activity of the thiophene hit; format: cell-based
# [16] = CD4+ T cells of three patients, 10 µM
structure (smiles),measurement,setting,value
CCC(CC)Nc1c(Nc2ccc3c(c2)C(=O)N(C)C[C@H](OC)[C@@H](C)CN(Cc2ccc(-c4ccccn4)cc2)[C@@H](C)CO3)c(=O)c1=O [BRD-K04244835],activity in the Bmi1 luciferase reporter assays (in words),[1],low/no activity
CO[C@H]1CN(C)C(=O)c2cc(NC(=O)NC(C)C)ccc2OC[C@H](C)N(Cc2ccccc2)C[C@@H]1C [BRD-K13648511],activity in the Bmi1 luciferase reporter assays (in words),[1],low/no activity
CO[C@H]1CN(C)C(=O)c2cc(NC(=O)NC(C)C)ccc2OC[C@H](C)N(Cc2ccc(-c3cccnc3)cc2)C[C@@H]1C [BRD-K17257309],activity in the Bmi1 luciferase reporter assays (in words),[1],moderate activity
CO[C@H]1CN(C)C(=O)c2cc(N)ccc2OC[C@H](C)N(Cc2ccc(-c3ccccn3)cc2)C[C@@H]1C [BRD-K25923209],activity in the Bmi1 luciferase reporter assays (in words),[1],high activity
same,transcription of latent HIV-1 in ex vivo infected primary CD4+ T cells,[2],triggered HIV transcription
same,ARID1A enrichment upon preincubation of lysates with soluble competitor,[3],complete reduction
CO[C@H]1CN(C)C(=O)c2cc(NC(=O)OC(C)C)ccc2OC[C@H](C)N(Cc2ccc(-c3ccccn3)cc2)C[C@@H]1C [BRD-K80443127],activity in the Bmi1 luciferase reporter assays (in words),[1],high activity
same,transcription of latent HIV-1 in ex vivo infected primary CD4+ T cells,[2],slightly higher activity at low concentrations; also recorded: triggered HIV transcription
same,activation in second ex vivo model of HIV-1 latency,[4],activation was confirmed
same,effect on CD25 and CD69 expression (T cell activation),[5],no effect
same,potentiation of prostratin activity,[6]; all three patients,significant potentiation
same,cell associated HIV mRNA after ex vivo treatment alone,[6]; in one patient,significant increase
same,POL copies when co-treated with prostratin,"[6]; patient 2 and 3, 10 µM with 200 nM prostratin, 24 h",significant increase
same,cell associated HIV-1 POL after treatment alone,"[6]; patient 2 and 3, 10 µM, 24 h",did not result in a significant increase
same,differential expression of c-MYC and p21,"[7]; CD4+ T cells of healthy donors, 3 µM, 16 hours",consistent with BAF inhibition
same,C-MYC transcripts levels,[7]; [16],significant decrease
same,p21 transcripts levels,[7]; [16],significant decrease
same,chromatin accessibility at the Nuc-1 position of the 5' LTR,[8],increased chromatin accessibility
CO[C@H]1CN(C)C(=O)c2cc(NC(=O)NC(C)C)ccc2OC[C@H](C)N(Cc2ccc(-c3ccccn3)cc2)C[C@@H]1C [BRD-K98645985],activity in the Bmi1 luciferase reporter assays (in words),[1],high activity
same,EC50,"[1]; read-out: EC50 in the luciferase assay, 24 h compound treatment, re-evaluation of hit",~2370 nM
same,toxicity to ESCs,[9],no toxicity
same,toxicity to HepG2 cells,[10],no toxicity
same,toxicity to HEK293T cells,[11],no toxicity
same,toxicity to A549 cells,[12],no toxicity
same,transcription of latent HIV-1 in ex vivo infected primary CD4+ T cells,[2],triggered HIV transcription
same,latency reversal in J-Lat cells,[13],concentration dependent latency reversal
same,fold decrease in Fgf4,[14],3.3 fold
same,fold increase in Bmi1,[14],5 fold
same,fold increase in Ring1,[14],2.6 fold
C=CCNc1nc(NCc2cccc(OC)c2)c2sc(-c3ccccc3)cc2n1 [MLS003122856],HIV latency reversal activity,[15],only moderate HIV latency reversal activity
